In ChEMBL document CHEMBL1156597, “Structure-activity relationship of kahalalide F synthetic analogues” (J Med Chem, 2008) one finds IC50 data, which are given here for four compounds.

Assay [1] deals with DU-145. The experiment in a line: Cytotoxicity against human DU145 cells after 48 hrs by SRB assay. The conditions noted are these: Homo sapiens, DU-145, 48 h. Type of assay: functional, cell-based. A digest of the protocol: (§1)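 Cells grown in RPMI 1640 with 10% FBS and penicillin/streptomycin at 37 °C and 5% CO₂, trypsinized, then seeded at 5 × 10³/well. After 18 h drug-free attachment, samples in DMSO/EtOH/PBS (0.5:0.5:99) were added for 48 h continuous exposure. Cells were fixed with cold TCA (1 h, 4 °C) and stained with SRB (10 min). Tris-solubilized stain read at 490 nm. Triplicate wells, mean ± SD; GI₅₀ derived.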
On the technique in general: Sulforhodamine B stains cellular protein and so reports cell mass.

The test system of another assay is A549. The assay can be described thus: Cytotoxicity against human A549 cells after 48 hrs by SRB assay. The conditions noted are these: Homo sapiens, A549, 48 h. It is filed as functional, cell-based. A digest of the protocol: as §1
Assay [2] concerns SK-MEL-28. The assay can be described thus: Cytotoxicity against human SK-MEL-28 cells.
In the next assay the test system is HT-29. The experiment in a line: Cytotoxicity against human HT29 cells after 48 hrs by SRB assay. Type of assay: functional, cell-based. The conditions noted are these: Homo sapiens, HT-29, 48 h. A digest of the protocol: as §1
For assay [3], the system named is SK-MEL-28. The assay can be described thus: Cytotoxicity against human SK-MEL-28 cells after 48 hrs by SRB assay. It is filed as functional, cell-based. The conditions noted are these: Homo sapiens, SK-MEL-28, 48 h. Put shortly: as §1
For assay [4], the system named is DU-145. The assay can be described thus: Cytotoxicity against human DU145 cells.

Each structure is given as a SMILES string. pIC50: −log10 of the molar value.

As a reminder, the pIC50 is the IC50 on a negative log10 scale, so that one unit is a factor of ten. A lower pIC50 goes with a high IC50. For `C/C=C1\NC(=O)[C@H](Cc2ccccc2)NC(=O)[C@@H](C(C)C)NC(=O)[C@@H]([C@H](C)CC)NC(=O)[C@H](NC(=O)[C@H](NC(=O)[C@@H](NC(=O)[C@H](NC(=O)CCCC(C)C)C(C)C)[C@@H](C)O)[C@H](C)CC)[C@H](C)OC(=O)[C@H](C(C)C)NC1=O`, the pIC50 in the assay with DU-145 [1], in the assay on A549, with SK-MEL-28 [2] and in the assay on HT-29 was 5.03 in each case.

Turning to `C/C=C1\NC(=O)[C@H](Cc2ccccc2)NC(=O)[C@@H](C(C)C)NC(=O)[C@@H]([C@H](C)CC)NC(=O)[C@H](NC(=O)[C@H](NC(=O)CCCC(C)C)[C@H](C)CC)[C@H](C)OC(=O)[C@H](C(C)C)NC1=O`, the pIC50 with A549, in the assay with HT-29, in the assay with SK-MEL-28 [3] and in the assay on DU-145 [4] was 4.94 throughout.

Consider `CC[C@@H](C)[C@@H](NC(=O)[C@H](CCCN)NC(=O)[C@H]1CCCN1C(=O)[C@H](NC(=O)[C@@H](NC(=O)[C@@H](NC(=O)[C@H](NC(=O)CCCC(C)C)C(C)C)[C@@H](C)O)C(C)C)C(C)C)C(=O)N[C@H]1C(=O)N[C@H]([C@H](C)CC)C(=O)N[C@H](C(C)C)C(=O)N[C@@H](Cc2ccccc2)C(=O)N[C@H]([C@@H](C)O)C(=O)N[C@@H](C(C)C)C(=O)O[C@H]1C`, for which the negative logarithm of the IC50 (pIC50) in the assay on A549 is 4.94; in the assay on HT-29, 5.07; with SK-MEL-28 [3] it was 4.93; with DU-145 [4], 4.74.

Turning to `C/C=C1\NC(=O)[C@H](Cc2ccccc2)NC(=O)[C@@H](C(C)C)NC(=O)[C@@H]([C@H](C)CC)NC(=O)[C@H](NC(=O)[C@H](NC(=O)[C@@H](NC(=O)[C@@H](NC(=O)[C@H](NC(=O)CCCC(C)C)C(C)C)[C@@H](C)O)C(C)C)[C@H](C)CC)[C@H](C)OC(=O)[C@H](C(C)C)NC1=O`, the pIC50 in the assay with DU-145 [1], in the assay on A549, with SK-MEL-28 [2] and with HT-29 was 5.37 in each case.
